Results from PubChem BioAssay AID652185 (Vanderbilt Specialized Chemistry Center, 2013).
The source made the active and inactive calls. No rule for the calls is given here.

Molecular target: Metabotropic glutamate receptor 2 (Rattus norvegicus) (UniProt P31421)
Experiment: off-target modulation of rat mGlu2, profiling panel, selectivity assay for mGlu5 silent allosteric modulators, cell-based, HEK293A, Galpha15, calcium mobilization (AID 652185)
Conditions: HEK293A rmGlu2+Galpha15, Fluo4 calcium mobilization, glutamate CRC
In short: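 Test system: rat mGlu2 plus Galpha15 in HEK293A cells. Medium: HEPES-buffered HBSS with probenecid, pH 7.4. Also added: glutamate, 10 nM–1 mM, 9 concentrations. Doses: single compound dose of 10 µM, 1% DMSO final. Incubation: 60 min 37 °C dye load, compound 60 s pre-glutamate. Detection: Fluo4-AM (1 µM) calcium-dependent fluorescence.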

Sequence of Metabotropic glutamate receptor 2 (Rattus norvegicus) (P31421 whole entry, looked up): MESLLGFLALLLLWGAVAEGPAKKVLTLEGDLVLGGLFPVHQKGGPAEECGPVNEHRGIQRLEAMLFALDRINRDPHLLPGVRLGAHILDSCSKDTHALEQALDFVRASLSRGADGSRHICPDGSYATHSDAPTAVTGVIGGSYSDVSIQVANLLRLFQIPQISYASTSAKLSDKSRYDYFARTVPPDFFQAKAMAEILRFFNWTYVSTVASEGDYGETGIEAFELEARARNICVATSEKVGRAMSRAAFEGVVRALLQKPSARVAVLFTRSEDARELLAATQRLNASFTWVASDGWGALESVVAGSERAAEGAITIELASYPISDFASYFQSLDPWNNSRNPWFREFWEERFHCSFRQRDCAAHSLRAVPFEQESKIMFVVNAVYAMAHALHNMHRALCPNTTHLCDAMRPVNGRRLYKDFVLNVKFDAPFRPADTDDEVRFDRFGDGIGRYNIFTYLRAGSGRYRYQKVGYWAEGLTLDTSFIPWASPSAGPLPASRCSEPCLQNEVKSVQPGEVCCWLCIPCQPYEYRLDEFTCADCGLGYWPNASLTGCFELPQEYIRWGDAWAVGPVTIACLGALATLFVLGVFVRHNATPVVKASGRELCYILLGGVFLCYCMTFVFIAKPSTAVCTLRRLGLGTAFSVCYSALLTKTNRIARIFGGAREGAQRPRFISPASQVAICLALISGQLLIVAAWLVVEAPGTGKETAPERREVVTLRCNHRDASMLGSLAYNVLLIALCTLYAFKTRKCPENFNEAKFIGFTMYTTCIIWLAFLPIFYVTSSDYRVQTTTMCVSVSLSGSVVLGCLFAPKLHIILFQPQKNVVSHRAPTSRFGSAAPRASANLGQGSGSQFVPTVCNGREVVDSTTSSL

Structure (SMILES): O=C(c1ccc(C#Cc2cccc(F)c2)cn1)N1CC2CC2C1 (stereo unspecified)
- glutamate EC50 in presence of 10 uM compound (no shift = inactive): inactive
